Test results reported in ChEMBL document CHEMBL1287671, “Design, synthesis and SAR of a novel series of benzimidazoles as potent NPY Y5 antagonists” (Bioorg Med Chem Lett, 2010).
One block for each compound: values may come before it.

Tests used:
Liver microsomes = assay: Intrinsic clearance in human liver microsomes; assay type: ADME, Microsome
How it was run: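 Intrinsic clearance measured in human liver microsomes; expressed as ml/min/g liver.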

[1] = Ratio of drug level in brain to blood in rat at 0.5 mg/kg, iv after 1 hr; assay type: ADME, organism-based; parameters: dose 0.5 mg/kg, route intravenous
How it was run: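 Male rats given 0.5 mg/kg iv; brain and blood levels sampled 1 h after dosing and expressed as brain/blood partition.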

SMILES: O=C(Nc1nc(-c2ccccn2)cs1)N1CCC2(CC1)CN(c1ccccc1)C(=O)O2
CL (Liver microsomes): 0.6 mL/min/g
Kp at 1 h [1]: < 0.1

SMILES: O=C1OC2(CCN(c3nc4cc(Br)ccc4[nH]3)CC2)CN1c1ccccc1
CL (Liver microsomes): 2.5 mL/min/g

SMILES: O=C1OC2(CCN(c3nc4cc(F)ccc4[nH]3)CC2)CN1c1ccccc1
CL (Liver microsomes): 7 mL/min/g

SMILES: O=C1OC2(CCN(c3nc4cc(-c5ccc(F)cc5)ccc4[nH]3)CC2)CN1c1ccccc1
CL (Liver microsomes): 7 mL/min/g

SMILES: O=C1OC2(CCN(c3nc4cc(OC(F)(F)F)ccc4[nH]3)CC2)CN1c1ccccc1
CL (Liver microsomes): 0.5 mL/min/g
Kp at 1 h [1]: 0.3

SMILES: O=C1O[C@]2(CC[C@H](c3nc4ccc(OC(F)(F)F)cc4[nH]3)CC2)CN1c1ccccc1
CL (Liver microsomes): 0.5 mL/min/g
Kp at 1 h [1]: 0.6

SMILES: Cc1ccccc1N1C[C@]2(CC[C@@H](c3nc4ccc(OC(F)(F)F)cc4[nH]3)CC2)OC1=O
CL (Liver microsomes): 0.5 mL/min/g

SMILES: O=C1O[C@]2(CC[C@H](c3nc4ccc(OC(F)(F)F)cc4[nH]3)CC2)CN1c1ccccc1Cl
CL (Liver microsomes): 0.5 mL/min/g

SMILES: O=C1O[C@]2(CC[C@H](c3nc4cc(OC(F)(F)F)ccc4[nH]3)CC2)CN1c1ccccn1
CL (Liver microsomes): 0.5 mL/min/g
Kp at 1 h [1]: 0.5

SMILES: Cc1cccc(N2C[C@]3(CC[C@@H](c4nc5ccc(OC(F)(F)F)cc5[nH]4)CC3)OC2=O)n1
CL (Liver microsomes): 0.6 mL/min/g

SMILES: Cc1ncccc1N1C[C@]2(CC[C@@H](c3nc4ccc(OC(F)(F)F)cc4[nH]3)CC2)OC1=O
CL (Liver microsomes): 0.6 mL/min/g

SMILES: O=C1O[C@]2(CC[C@H](c3nc4ccc(OC(F)(F)F)cc4[nH]3)CC2)CN1c1cccc(F)n1
CL (Liver microsomes): 0.5 mL/min/g

SMILES: O=C1O[C@]2(CC[C@H](c3nc4cc(C(F)(F)F)ccc4[nH]3)CC2)CN1c1ccccn1
CL (Liver microsomes): 0.5 mL/min/g

SMILES: O=C1OC2(CCN(c3nc4cc(C(F)(F)F)ccc4[nH]3)CC2)CN1c1ccccc1
CL (Liver microsomes): 0.5 mL/min/g
Kp at 1 h [1]: 0.2

SMILES: O=C1OC2(CCN(c3nc4ccccc4[nH]3)CC2)CN1c1ccccc1
CL (Liver microsomes): 9.8 mL/min/g

Now from value to compound:

CL (Liver microsomes): 0.5 mL/min/g
Kp at 1 h [1]: 0.8
SMILES: O=C1O[C@]2(CC[C@H](c3nc4cc(OC(F)(F)F)ccc4[nH]3)CC2)CN1c1ccccc1F

CL (Liver microsomes): 0.5 mL/min/g
SMILES: O=C1O[C@]2(CC[C@H](c3nc4cc(OC(F)(F)F)ccc4[nH]3)CC2)CN1c1ccc(F)cc1

CL (Liver microsomes): 0.5 mL/min/g
SMILES: O=C1O[C@]2(CC[C@H](c3nc4cc(OC(F)(F)F)ccc4[nH]3)CC2)CN1c1cccnc1

CL (Liver microsomes): 0.5 mL/min/g
Kp at 1 h [1]: 0.3
SMILES: O=C1O[C@]2(CC[C@H](c3nc4cc(C(F)(F)F)ccc4[nH]3)CC2)CN1c1ccccc1

CL (Liver microsomes): 0.5 mL/min/g
Kp at 1 h [1]: < 0.03
SMILES: N#Cc1ccc2nc([C@H]3CC[C@]4(CC3)CN(c3ccccc3)C(=O)O4)[nH]c2c1

CL (Liver microsomes): 0.5 mL/min/g
SMILES: N#Cc1ccc2[nH]c([C@H]3CC[C@]4(CC3)CN(c3ccc(F)cc3)C(=O)O4)nc2c1

CL (Liver microsomes): 15 mL/min/g
SMILES: N#Cc1ccc2nc([C@H]3CC[C@]4(CC3)CN(c3ccccn3)C(=O)O4)[nH]c2c1
